Measured values as given in ChEMBL document CHEMBL1933011, “Probing the antiamoebic and cytotoxicity potency of novel tetrazole and triazine derivatives” (Eur J Med Chem, 2012).

Key:
HepG2 [1] = experiment: Cytotoxicity against human HepG2 cells after 48 hrs by MTT assay; assay type: cell-based; conditions: for IC50: Homo sapiens, HepG2, 48 h; for Activity: human, hepg2, 48 h
Procedure, shortened: (§1)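 HepG2 in DMEM/10% FBS, 1.2 × 10^4 cells/well, grown 48 h before dosing. Compounds from 10% DMSO stocks diluted in medium, 3.13–100 µM, 48 h at 37 °C, 5% CO2. MTT (5 mg mL-1) for 4 h, DMSO solubilisation, absorbance at 570 nm (reference 655 nm). Viability is treated absorbance relative to untreated control. Triplicate, repeated thrice.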

[2] = Safety index, ratio of IC50 for human HepG2 cells to IC50 for Entamoeba histolytica HM-1:IMSS; assay type: toxicity, cell-based; conditions: read-out: Ratio IC50
Procedure, shortened: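 Safety index calculated as HepG2 MTT IC50 (48 h) divided by E. histolytica HM1:IMSS IC50 (72 h microdilution).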

[3] = Cytotoxicity against human HepG2 cells assessed as viable cells at 3.13 uM after 48 hrs by MTT assay; assay type: cell-based; conditions: read-out: Activity; procedure, shortened: as §1
Entamoeba histolytica = experiment: Antiamoebic activity against Entamoeba histolytica HM-1:IMSS after 72 hrs by microdilution method; assay type: functional, organism-based
Procedure, shortened: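 E. histolytica HM1:IMSS trophozoites in Diamond TYIS-33 medium; 1 mg mL-1 DMSO stocks, two-fold serial dilutions; 1.7 × 10^4 amoebae/well; sealed, gassed with nitrogen 10 min, 35.5 °C for 72 h. Wells methanol-fixed, eosin-stained, dye released in 0.1N NaOH, OD 490 nm. % inhibition vs control plotted against log dose; IC50 by linear regression. Triplicate, repeated thrice.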

[4] = Cytotoxicity against human HepG2 cells assessed as viable cells at 25 uM after 48 hrs by MTT assay; assay type: cell-based; conditions: read-out: Activity; procedure, shortened: as §1
HepG2 [5] = experiment: Cytotoxicity against human HepG2 cells up to 50 uM after 48 hrs by MTT assay; assay type: cell-based; conditions: hepg2, 48 h; procedure, shortened: as §1
HepG2 [6] = experiment: Cytotoxicity against human HepG2 cells up to 100 uM after 48 hrs by MTT assay; assay type: cell-based; conditions: hepg2, 48 h; procedure, shortened: as §1

IC50 (Entamoeba histolytica) [µM]	SMILES	IC50 (HepG2 [1]) [µM]	selectivity ratio [2]	viability at 48 h, 3.13 µM [3] [%]	Activity (HepG2 [1])	viability at 48 h, 25 µM [4] [%]	Activity (HepG2 [5])	Activity (HepG2 [6])
	Cc1ncc([N+](=O)[O-])n1CCO [METRONIDAZOLE]	> 100	> 55.5	92.5				
6.28	CC(C)c1ccc(S(=O)(=O)n2nnnc2-c2ccc3c(c2)OCO3)cc1	> 100	> 15.9	92.5	Dose-dependent effect	≥ 70	Toxic	Toxic
3.54	Nc1nc(N)nc(-c2ccc3c(c2)OCO3)n1			92.5	Dose-dependent effect	≥ 70	Toxic	Toxic
7.56	O=S(=O)(c1ccccc1)n1nnnc1-c1ccc2c(c1)OCO2	> 100	> 13.2	92.5	Dose-dependent effect	≥ 70	Toxic	Toxic
6.1	Cc1ccc(S(=O)(=O)n2nnnc2-c2ccc3c(c2)OCO3)cc1	> 100	> 16.4	92.5	Dose-dependent effect	≥ 70	Toxic	Toxic
2.15	Cc1ccc(S(=O)(=O)Nc2nc(NS(=O)(=O)c3ccc(C)cc3)nc(-c3ccc4c(c3)OCO4)n2)cc1	> 100	> 46.5	92.5	Dose-dependent effect	≥ 70	Toxic	Toxic
14.2	c1cc2c(cc1-c1nnn[nH]1)OCO2			92.5	Dose-dependent effect	≥ 70	Toxic	Toxic
1.02	O=[N+]([O-])c1ccc(S(=O)(=O)Nc2nc(NS(=O)(=O)c3ccc([N+](=O)[O-])cc3)nc(-c3ccc4c(c3)OCO4)n2)cc1	> 100	> 98	92.5	Dose-dependent effect	≥ 70	Toxic	Toxic
2.6	O=S(=O)(Nc1nc(NS(=O)(=O)c2ccccc2)nc(-c2ccc3c(c2)OCO3)n1)c1ccccc1	> 100	> 38.5	92.5	Dose-dependent effect	≥ 70	Toxic	Toxic
2.85	CC(C)c1ccc(S(=O)(=O)Nc2nc(NS(=O)(=O)c3ccc(C(C)C)cc3)nc(-c3ccc4c(c3)OCO4)n2)cc1	> 100	> 35.1	92.5	Dose-dependent effect	≥ 70	Toxic	Toxic
2.56	O=S(=O)(Nc1nc(NS(=O)(=O)c2ccc(Cl)cc2Cl)nc(-c2ccc3c(c2)OCO3)n1)c1ccc(Cl)cc1Cl	> 100	> 39.1	92.5	Dose-dependent effect	≥ 70	Toxic	Toxic
1.05	O=S(=O)(Nc1nc(NS(=O)(=O)c2ccc(Cl)cc2)nc(-c2ccc3c(c2)OCO3)n1)c1ccc(Cl)cc1	> 100	> 95.2	92.5	Dose-dependent effect	≥ 70	Toxic	Toxic
3.75	O=[N+]([O-])c1ccc(S(=O)(=O)n2nnnc2-c2ccc3c(c2)OCO3)cc1	84.7	22.6	92.5	Dose-dependent effect	≥ 70	Toxic	Toxic
4.85	O=S(=O)(c1ccc(Cl)cc1)n1nnnc1-c1ccc2c(c1)OCO2	> 100	> 20.6	92.5	Dose-dependent effect	≥ 70	Toxic	Toxic
6.9	O=S(=O)(c1ccc(Cl)cc1Cl)n1nnnc1-c1ccc2c(c1)OCO2	85	12.3	92.5	Dose-dependent effect	≥ 70	Toxic	Toxic
